The RNAGym collection of RNA variant scans (doi:10.1126/science.aae0568)
Variants at the floor of the assay were thinned out.

B1: tRNA (parent)
chain: GUUCCGUUGGCGUAAUGGUAACGCGUCUCCCUCCUAAGGAGAAGACUGCGGGUUCGAGUCCCGUACGGAACG

Variants of: B1
Assay: yeast fitness relative to wild type (ratio to wild type); higher = fitter; tRNA-Arg(CCU), competitive growth, 37 C, YPD
In short: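 Amplicons of the tRNA-Arg(CCU) gene were sequenced, 100-nucleotide paired-end, from the start population and from each end population of a pooled yeast competition. The competition, in six parallel replicates, lasted 24 hours in YPD at 37°C. Fitness relative to wild type was calculated from changes in genotype frequencies. Genotypes had to have ≥ 100 starting reads, and estimates < 0.5 were set to 0.5.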

Going from GUUCCGUUGGCGUGAUGGUAACGCGUCUCCCUCCUAAGGAGAAGAGUGCGGGUUCGAGUCCUGUACGGAACG to GUUCCGUUGGCGUGAUGCUAACGCGUCUCCAUCCUAAGGAGAAGACUGCGGGUUCGAGUCCCGUACGGUACG, the yeast fitness falls from 0.725 to ≤ 0.5.

GUUCCGUUGGCGUGAUGGUAACGCGUCUCCCUCCUAAGGAGAAGACUGCGGGUUCGAGUCCGGUACGAAACG and GUUCCGUUGGCGUGAUAGUAACGCGUCUCCCUCCUAUGGAGAUGACUGCGGGUUCGAGUCCGGUACGGAACG cannot be ordered by yeast fitness: ≤ 0.5 for the first, ≤ 0.5 for the second.

GUUCCGUUGGCGUGAUGCUAACGCGUCUGCCUCCUAAGGAGAAGACUGCGGGUUCCAGUCCCGUACGGAACG and GUUCCGUUGGCGUGAUGGUAACACGUGUCCCUCCUAAGGAGAAGACUGCGGGUUCGAGUCCCGUACGGAACG cannot be ordered by yeast fitness: ≤ 0.5 for the first, ≤ 0.5 for the second.

GUUCCGUUGGCGUGAUAGUAACGCGUCUCCCUCCUAUGGAGAAGACUGCGGGUUCGAGUCCGGUACGGAACG and GUUCCGUUGGCGUGAUAGUAACGCGUCUCCCUCUUAAGGAGAAGACUGCGGGUUGGAGUCCCGUACGGAACG cannot be ordered by yeast fitness: ≤ 0.5 for the first, ≤ 0.5 for the second.

Compared with GUUCCGUUGGCGUGAUGGUAACGCGUCUCCCUCGUAAGGAGAAGACUGCGGGUUCGAGUCCCGUACGGAACG, GUUCCGUUGGCGUGAUGGUAACCCGUAUCCCUCCUAAGGAGAAGACUGCGAGUUCGAGUCCCGUACGGAACG is lower in yeast fitness: 0.608 for the first, ≤ 0.5 for the second.

First: GUUCCGUUGGCGUGAUGCUAACGGGUCCCUCUCCUAAGGAGAAGACUCCGGGAUCGAGUCCCGUACGGAACG
Second: GUUCCGUUGGCGUGAUGGUAACACGUCUCCCUCCUAAGGAGAAGACUGCGGGUUCGAGUCCCGUACGGAACG
The yeast fitness of the first is higher: 0.665 for the first, 0.559 for the second.

Compared with GUUCCGUUGGCGUGAUGGUAACCCGUCUCCCUCCUAAGGAGAAGACUGCGGGUUCGAGUCCCGUACGGAACG, GUUCCGUUGGCGUGAUGGUAACGCGUCUCCCUCUUAAGGAGAAGACUGCGGGUUCGAGUCCCGUAUGGAUCG is lower in yeast fitness: 0.692 for the first, ≤ 0.5 for the second.

First: GUUCCGUUGGCGUGAUAGUAACGCGUCUCCCUCCUAGGGAGAAGACUGCGGGUUCGAGUCCCGUACGGAACG
Second: GUUCCGUUGGCGUGAUGGUAACGCGUCUCCCUCGUAAGGAGACGACUGCGGGUUCGAGUCCCGUACGGAGCG
The yeast fitness of the first is higher: 0.536 for the first, ≤ 0.5 for the second.

First: GUUCCGUUGGCGUGAUGAUAACGCGUCUCCCACCUAAGGAGAAAACUGCGGGUUCGAGUCCCGUCCGGAACG
Second: GUUCCGUUGGCGUGAUGGUAACGCGUCUCCCUCCUAAGGAGAAGAGUGCGGGUUCGAGUCCCGUACGGAACG
The yeast fitness of the first is lower: ≤ 0.5 for the first, 0.989 for the second.

First: GUUCCGUUGGCGUGAUGGUAACGCGUCUCCCUCCUAAGGAGAAGAUUGCCGGUUUGUGUCCGGUACGGAACG
Second: GUUCCGUUGGCGUGAUGGUAACGCGUCUCCCUUCUAAGGAGAAGACAGCGCGUUCGAGUCCUGUACGGAACG
The yeast fitness of the first is higher: 0.571 for the first, 0.514 for the second.

Compared with GUUCCGUUGGCGUGAUGGUAACGCGUCUCCCUCCUAAGGAGAAGAGUGCGGGUUCGAGUCCCGUACGGUACG, GUUCCGUUGGCGUGAUGGUAACGCAUCUCCCUCCUAAGGAGAAGACUGCGGGUUCGAGUCCCGUACGGAACG is lower in yeast fitness: 0.861 for the first, 0.856 for the second.

GUUCCGUUGGCGUGAUGGUAACGCGUCUCCCUCGUAAGGAGAAGACUGCGGGUUCGAGUCACGUACGGAACG and GUUCCGUUGGCGUGAUGGUAACGCGUCUCCCUCCUAAGGAGAAGACUGUGGGUCCGAGUCCCGUACGGAACG cannot be ordered by yeast fitness: ≤ 0.5 for the first, ≤ 0.5 for the second.

GUUCCGUUGGCGUGAUGCUAACGCGUCUCCCUCCUAAGGAGAAGACUGCGGCUUAGAGUCCCGUACGGAACG and GUUCCGUUGGCGUGAUGGUAACGCGUCUCCCUUCUAAGGAGAGGACUGCGGGUUCGAGUCCCGUACGGAACG cannot be ordered by yeast fitness: ≤ 0.5 for the first, ≤ 0.5 for the second.

GUUCCGUUGGCGUGAUGGUAACGCAUCUCCCUCCUAAGGUGAAGACUGUGGGUUCGAGUACCAUACGGAACG and GUUCCGUUGGCGUGAUGGUAACGCGUCUCCCUCAUAACGAGAAGACUACGGGUUCGAGUCCCGUACGGCACG cannot be ordered by yeast fitness: ≤ 0.5 for the first, ≤ 0.5 for the second.

Going from GUUCCGUUGGCGUGAUCGUAACGCGUCUCCCUCCUAAGAAGAAGACUGCGGGUUCGAGUCCCGUACGGAACG to GUUCCGUUGGCGUGAUGGUAACGCGUCUCCCUCUUAAGGGGAAGACUGCGGGUUCGAGUCCCGUACGGAACG, the yeast fitness rises from ≤ 0.5 to 0.541.

GUUCCGUUGGCGUGAUGGUAACGCGUCUCCCUCCUAAGGAGAAGAGUGCGCGUUCGAGUCCCGUACGGAACG and GUUCCGUUGGCGUGAUCGUAACGCGUCUCCCUCCUAAGGAGAAGACUGCGGGUUCGACUCCCGUACGGAACG cannot be ordered by yeast fitness: ≤ 0.5 for the first, ≤ 0.5 for the second.

Compared with GUUCCGUUGGCGUGAUGAUAUCGCGCCUCCCUCCUAAGGAGAAGACUACGGGUUCGAGUCCCGUACGGAACG, GUUCCGUUGGCGUGAUGGUAACGCGUCUCCCUCCUAAGGAGAAGACUGUGGGUUCGAGUCCCGAACGGAACG is higher in yeast fitness: ≤ 0.5 for the first, 0.537 for the second.

First: GUUCCGUUGGCGUGAUGGUAACACGUCUGCCUCCUAAGGAGAAGACUGCGGGUUCGAGUCCCGUACGCAACG
Second: GUUCCGUUGGCGUGAUGGUAACACGUCUCCCUCCUAACGAGAAGAUUGCGGGUUCGAGUCCCGUACGGAACG
The yeast fitness of the first is lower: ≤ 0.5 for the first, 0.621 for the second.

For GUUCCGUUGGCGUGAUGGUAACGCGUCUCCCUCCUAAGGAGAAGACUGCGGGUUUGAGUCCCGUACGGUACG, the yeast fitness was ≤ 0.5.
